Calls of active or inactive are those of the source. The rule behind the calls is not given here.
Key:
[1] = system: NCI-H322M; assay: Growth inhibition of human NCI-H322M cells; type: functional
[2] = system: COLO 205; assay: Growth inhibition of human COLO205 cells; type: functional
[3] = system: KM12; assay: Growth inhibition of human KM12 cells; type: functional
[4] = system: SF-268; assay: Growth inhibition of human SF268 cells; type: functional
[5] = Growth inhibition of human SF295 cells; type: functional; details: SF-295
[6] = system: U-251; assay: Growth inhibition of human U251 cells; type: functional
[7] = system: M14; assay: Growth inhibition of human M14 cells; type: functional
[8] = system: SK-MEL-2; assay: Growth inhibition of human SK-MEL-2 cells; type: functional
[9] = Growth inhibition of human UACC257 cells; type: functional
[10] = Growth inhibition of human UACC62 cells; type: functional; details: UACC-62
[11] = Growth inhibition of human OVCAR3 cells; type: functional; details: OVCAR-3
[12] = Growth inhibition of human OVCAR5 cells; type: functional; details: OVCAR-5
[13] = Growth inhibition of human OVCAR8 cells; type: functional
[14] = Growth inhibition of human NCI-ADR-RES cells; type: functional
[15] = system: 786-0; assay: Growth inhibition of human 786-0 cells; type: functional
[16] = system: A498; assay: Growth inhibition of human A498 cells; type: functional
[17] = system: SN12C; assay: Growth inhibition of human SN12C cells; type: functional
[18] = system: PC-3; assay: Growth inhibition of human PC3 cells; type: functional
[19] = system: DU-145; assay: Growth inhibition of human DU145 cells; type: functional
[20] = Growth inhibition of human Hs 578T cells; type: functional
[21] = biological target: T1, Proteasome Macropain subunit MB1 (Homo sapiens) (UniProt P28074); assay: Inhibition of chymotrypsin-like activity of 20S proteasome in human erythrocytes using Suc-Leu-Leu-Val-Tyr-AMC as substrate at 20 uM by fluorescence assay relative to control
T1 sequence (whole entry): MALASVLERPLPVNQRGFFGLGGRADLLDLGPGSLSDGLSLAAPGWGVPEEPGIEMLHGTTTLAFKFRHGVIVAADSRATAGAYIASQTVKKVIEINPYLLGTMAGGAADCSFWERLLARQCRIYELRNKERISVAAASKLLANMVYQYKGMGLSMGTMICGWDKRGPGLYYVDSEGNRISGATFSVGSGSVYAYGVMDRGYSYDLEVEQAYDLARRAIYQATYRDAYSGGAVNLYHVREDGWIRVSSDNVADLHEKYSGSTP
Method in brief: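 Single inhibitor concentration, equivalent DMSO as negative control. AMC fluorescence read at ex 380/em 460 nm; percent inhibition of ChT-L activity.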

[22] = biological target: T2, Proteasome Macropain subunit MB1 (Homo sapiens, UniProt P28074); assay: Inhibition of chymotrypsin-like activity of 20S proteasome in human erythrocytes using Suc-Leu-Leu-Val-Tyr-AMC as substrate by fluorescence assay; details: read-out: Ki
T2 sequence (P28074 whole entry): T1 sequence (whole entry)

[23] = biological target: Proteasome Macropain subunit (Homo sapiens) (UniProt P49721); assay: Inhibition of trypsin-like activity of 20S proteasome in human erythrocytes using Boc-Leu-Arg-Arg-AMC as substrate by fluorescence assay; type: cell-based
Method in brief: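 Human 20S proteasome 0.0025 mg/mL at 30 °C in 50 mM Tris pH 7.4, 50 mM NaCl, 0.5 mM EDTA, 0.03% SDS, 7.5% DMSO. Varied inhibitor concentrations; AMC release monitored continuously for 10 min, ex 380/em 460 nm. Ki derived from progress-curve IC50 fit.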

[24] = biological target: Chymotrypsinogen A (Bos taurus, UniProt P00766); assay: Inhibition of bovine pancreatic alpha-chymotrypsin using Suc-Leu-Leu-Val-Tyr-AMC as substrate by fluorescence assay
Method in brief: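 Enzyme incubated at 20 °C in 50 mM Tris pH 8.0, 100 mM NaCl, 5 mM EDTA, 7.5% DMSO with varied inhibitor concentrations. Substrate hydrolysis followed for 10 min. Ki from progress curves; mean of three determinations.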

[25] = Cytotoxicity against human leukemia cells assessed as cell growth at 10 uM relative to control; type: functional; details: read-out: Activity
Method in brief: (§1)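 Single-concentration screen against a panel of human cancer cell lines. Each value is the mean percent growth across the cell lines of that tumour subpanel.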

[26] = Cytotoxicity against human NSCLC cells assessed as cell growth at 10 uM relative to control; type: functional; details: read-out: Activity; method in brief: as §1
[27] = Cytotoxicity against human ovarian cancer cells assessed as cell growth at 10 uM relative to control; type: functional; details: Cancer cell lines, read-out: Activity; method in brief: as §1
[28] = Cytotoxicity against human renal cancer cells assessed as cell growth at 10 uM relative to control; type: functional; details: Cancer cell lines, read-out: Activity; method in brief: as §1
[29] = Cytotoxicity against human prostate cancer cells assessed as cell growth at 10 uM relative to control; type: functional; details: Cancer cell lines, read-out: Activity; method in brief: as §1
[30] = Cytotoxicity against human breast cancer cells assessed as cell growth at 10 uM relative to control; type: functional; details: Cancer cell lines, read-out: Activity; method in brief: as §1
[31] = system: CCRF-CEM; assay: Growth inhibition of human CCRF-CEM cells; type: functional
[32] = system: RPMI-8226; assay: Growth inhibition of human RPMI8226 cells; type: functional
[33] = system: HOP-62; assay: Growth inhibition of human HOP62 cells; type: functional
[34] = Growth inhibition of human HOP92 cells; type: functional
[35] = read-out: LC50 (the source's name)

Sequence of Proteasome Macropain subunit (Homo sapiens) (P49721 whole entry): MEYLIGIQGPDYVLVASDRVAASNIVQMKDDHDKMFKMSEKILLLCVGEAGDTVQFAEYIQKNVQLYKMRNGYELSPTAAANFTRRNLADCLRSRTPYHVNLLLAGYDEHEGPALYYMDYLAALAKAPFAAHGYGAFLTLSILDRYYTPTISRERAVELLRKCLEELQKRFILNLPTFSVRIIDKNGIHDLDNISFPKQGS

CC(C)C[C@H](NC(=O)CCn1ccc2ccccc2c1=O)B(O)O
GI50 [1]: 76.8 µM
TGI [1]: > 100 µM
CC50 [1, 35]: > 100 µM
GI50 [2]: 5.06 µM
TGI [2]: > 100 µM
CC50 [2, 35]: > 100 µM
GI50 [3]: 7.51 µM
LC50 [3]: > 100 µM
TGI [3]: 29.8 µM
GI50 [4]: 5.69 µM
LC50 [4]: > 100 µM
TGI [4]: 30.4 µM
GI50 [5]: 3.78 µM
LC50 [5]: 83.3 µM
TGI [5]: 19.6 µM
GI50 [6]: 4.23 µM
TGI [6]: > 100 µM
CC50 [6, 35]: > 100 µM
GI50 [7]: 4.23 µM
LC50 (concentration killing 50% of cells) [7]: > 100 µM
TGI [7]: > 100 µM
GI50 [8]: 3.58 µM
LC50 [8]: > 100 µM
TGI [8]: 32.5 µM
GI50 ([9]; UACC-257): 3.68 µM
TGI ([9]; UACC-257): 33.8 µM
CC50 ([9]; UACC-257, read-out: LC50 (the source's name)): > 100 µM
GI50 [10]: 4.29 µM
LC50 (concentration killing 50% of cells) [10]: > 100 µM
TGI [10]: 24.9 µM
GI50 [11]: 1.97 µM
LC50 (concentration killing 50% of cells) [11]: 31.7 µM
TGI [11]: 5.66 µM
GI50 [12]: 18.8 µM
LC50 [12]: > 100 µM
TGI [12]: > 100 µM
GI50 ([13]; OVCAR-8): 15.3 µM
TGI ([13]; OVCAR-8): > 100 µM
CC50 ([13]; OVCAR-8, read-out: LC50 (the source's name)): > 100 µM
GI50 [14]: 67.1 µM
LC50 [14]: > 100 µM
TGI [14]: > 100 µM
GI50 [15]: 4.76 µM
TGI [15]: > 100 µM
CC50 [15, 35]: > 100 µM
GI50 [16]: 1.22 µM
LC50 [16]: > 100 µM
TGI [16]: 4.79 µM
GI50 [17]: 11.2 µM
TGI [17]: 55.4 µM
CC50 [17, 35]: > 100 µM
GI50 [18]: 5.77 µM
TGI [18]: > 100 µM
CC50 [18, 35]: > 100 µM
GI50 [19]: 9.13 µM
TGI [19]: > 100 µM
CC50 [19, 35]: > 100 µM
GI50 [20]: 3.63 µM
TGI [20]: 48.7 µM
CC50 [20, 35]: > 100 µM
inhibition [21]: > 40%
Ki [22]: 0.051 µM
inhibition [23]: inactive
Ki [24]: Not Active
growth at 10 µM [25]: 21.1%
growth at 10 µM [26]: 60.3%
growth at 10 µM [27]: 73.1%
growth at 10 µM [28]: 32.3%
growth at 10 µM [29]: 57.8%
growth at 10 µM [30]: 38.1%
GI50 [31]: 2.02 µM
TGI [31]: 25.4 µM
CC50 [31, 35]: > 100 µM
GI50 [32]: 1.06 µM
TGI [32]: 7.07 µM
CC50 [32, 35]: > 100 µM
GI50 [33]: 4.51 µM
TGI [33]: 22.1 µM
CC50 [33, 35]: 96.4 µM
GI50 ([34]; HOP-92): 10.9 µM
TGI ([34]; HOP-92): 67.1 µM
CC50 ([34]; HOP-92, read-out: LC50 (the source's name)): > 100 µM
